From ChEMBL document CHEMBL5143669, “Stapled peptides as scaffolds for developing radiotracers for intracellular targets: Preliminary evaluation of a radioiodinated MDM2-binding stapled peptide in the SJSA-1 osteosarcoma model” (Bioorg Med Chem Lett, 2022)

Tests used:
[1] = Biodistribution in Muscle of athymic mouse xenografted with human SJSA-1 cells at 166.5 kBq, iv after 30 mins by automated gamma counting method; type: ADME, organism-based, Muscle tissue; conditions: in vivo, 0.5 h
Procedure, shortened: (§1)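 125I-labeled peptide (166.5 kBq in 100 μL) was injected via tail vein into athymic mice bearing flank SJSA-1 xenografts, n = 5 per time point. Tumors, blood and major organs were gamma-counted at 0.5, 2, 6 and 24 h post-injection. Values are %ID/g.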

[2] = Biodistribution in Thyroid of athymic mouse xenografted with human SJSA-1 cells at 166.5 kBq, iv after 24 hrs by automated gamma counting method; type: ADME, organism-based, Thyroid gland; conditions: in vivo
Procedure, shortened: (§2)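 Athymic mice bearing flank SJSA-1 xenografts received 125I-SIB-labeled peptide (166.5 kBq, 100 μL) by tail vein; groups of five per time point. Tumor, blood and organs were taken at 0.5–24 h and counted by gamma counter; values expressed as %ID/g.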

[3] = Biodistribution in Large intestine of athymic mouse xenografted with human SJSA-1 cells at 166.5 kBq, iv after 30 mins by automated gamma counting method; type: ADME, organism-based; conditions: in vivo, 0.5 h; procedure, shortened: as §1
[4] = Biodistribution in Bone of athymic mouse xenografted with human SJSA-1 cells at 166.5 kBq, iv after 30 mins by automated gamma counting method; type: ADME, organism-based, Bone element; conditions: in vivo, 0.5 h; procedure, shortened: as §1
[5] = Biodistribution in Liver of athymic mouse xenografted with human SJSA-1 cells at 166.5 kBq, iv after 24 hrs by automated gamma counting method; type: ADME, organism-based; conditions: in vivo; procedure, shortened: as §1
[6] = Biodistribution in Small intestine of athymic mouse xenografted with human SJSA-1 cells at 166.5 kBq, iv after 24 hrs by automated gamma counting method; type: ADME, organism-based; conditions: in vivo; procedure, shortened: as §1
[7] = Biodistribution in Blood of athymic mouse xenografted with human SJSA-1 cells at 166.5 kBq, iv after 6 hrs by automated gamma counting method; type: ADME, organism-based; conditions: in vivo; procedure, shortened: as §1
[8] = Biodistribution in Heart of athymic mouse xenografted with human SJSA-1 cells at 166.5 kBq, iv after 2 hrs by automated gamma counting method; type: ADME, organism-based; conditions: in vivo; procedure, shortened: as §1
[9] = Biodistribution in Large intestine of athymic mouse xenografted with human SJSA-1 cells at 166.5 kBq, iv after 24 hrs by automated gamma counting method; type: ADME, organism-based; conditions: in vivo; procedure, shortened: as §1
[10] = Biodistribution in Tumor of athymic mouse xenografted with human SJSA-1 cells at 166.5 kBq, iv after 2 hrs by automated gamma counting method; type: ADME, organism-based, Neoplasm; conditions: in vivo; procedure, shortened: as §2
[11] = Drug uptake in MDM2-amplified human SJSA-1 cells expressing wild type p53 assessed as initially bound radioactivity incubated for 0.5 hrs subsequently re-incubating the cells with fresh medium for up to 2 hrs; type: ADME, cell-based; conditions: sjsa-1, 0.5 h
Procedure, shortened: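 SJSA-1 cells were loaded with 125I-labeled peptide for 1 h, then reincubated in fresh medium for 0.5–2 h. Cell-retained activity and cumulative release into the supernatant were expressed as percentage of initially bound activity.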

Drug uptake [1]: 0.16 % ID/g
Drug uptake [2]: 0.27 % ID/g
Drug uptake [3]: 0.06 % ID/g
Drug uptake [4]: 0.38 % ID/g
Drug uptake [5]: 4.72 % ID/g
Drug uptake [6]: 0.86 % ID/g
Drug uptake [7]: 5.12 % ID/g
Drug uptake [8]: 2.44 % ID/g
Drug uptake [9]: 1.87 % ID/g
Drug uptake [10]: 2.19 % ID/g
Drug uptake [11]: 83.1%
Structure (SMILES): CC(=O)NC(CCCCNC(=O)c1cccc([125I])c1)C(=O)NCCCCCC(=O)N[C@H](C(=O)N[C@@H](CO)C(=O)N[C@@H](Cc1ccccc1)C(=O)N[C@@]1(C)CCCCCC/C=C/CCC[C@@](C)(C(=O)N[C@@H](CCC(=O)O)C(=O)N[C@@H](CC(N)=O)C(=O)N[C@@H](Cc2ccccc2)C(N)=O)NC(=O)[C@H](CC(C)C)NC(=O)[C@H](CC(C)C)NC(=O)[C@H](C)NC(=O)[C@H](Cc2c[nH]c3ccccc23)NC(=O)[C@H](Cc2ccc(O)cc2)NC(=O)[C@H](CCC(=O)O)NC1=O)[C@@H](C)O (stereo partly specified)
